An excerpt weighted towards active compounds, which were near 3.6% of everything screened.
PolyA inh = blocks polyadenylation in yeast reporter cells. S. cerevisiae SKY197-pL101 polyadenylation reporter, beta-gal luminescence; efflux-impaired pdr1/pdr3 knockout yeast; score 100 = 6 SD above DMSO. activity score, % at 12 µM. hit rate 0.02% among 300,000. AID 1875;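 active means lowest replicate activity score at least 50, where 100 means six control SD above control mean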;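 further: yeast exposed to compound for 9 h at 30 °C; higher score means more reporter readthrough which indicates perturbed polyadenylation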
STAT3 act = STAT3 signaling activation; hit rate 0.91% among 190,000; AID 871; activation (% of control), % at 5.6 µM; U3A cells, IL-6 STAT3-luciferase reporter, luminescence; 100% = signal with IL-6 EC80 alone;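 active means activation above the screen-wide mean of compound activation plus 3 SD, cut at about 130% in these data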
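Material: STAT3-luciferase reporter U3A cells; Probe or stimulus: IL-6 (33 ng/mL); Incubation: compound pre-incubation 1 h before IL-6, then 6 h stimulation at 37 °C; Technique: luminescence from STAT3-driven luciferase reporter; Evaluation: % activation versus median of IL-6-stimulated wells; Controls: IL-6-only high control.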
Hsp70 activator = switches on Hsp70 transcription; AID 1203; HeLa Hsp70 promoter luciferase reporter, luminescence; scaled: vehicle 0, proteasome-inhibitor control 100%; activation, % at 10 µM; hit rate 0.04% among 200,000;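 active means activation above the mean across all tested compounds plus 3 SD, cutoff set per campaign, cut at about 5.5% in these data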
AHR act = activates the human aryl hydrocarbon receptor | P35869 | AHR-responsive luciferase reporter cells, luminescence | activation, % at 5 µM | hit rate 2.5% among 320,000; in the data active means activation above about 47%
Target sequence (P35869 whole entry, looked up): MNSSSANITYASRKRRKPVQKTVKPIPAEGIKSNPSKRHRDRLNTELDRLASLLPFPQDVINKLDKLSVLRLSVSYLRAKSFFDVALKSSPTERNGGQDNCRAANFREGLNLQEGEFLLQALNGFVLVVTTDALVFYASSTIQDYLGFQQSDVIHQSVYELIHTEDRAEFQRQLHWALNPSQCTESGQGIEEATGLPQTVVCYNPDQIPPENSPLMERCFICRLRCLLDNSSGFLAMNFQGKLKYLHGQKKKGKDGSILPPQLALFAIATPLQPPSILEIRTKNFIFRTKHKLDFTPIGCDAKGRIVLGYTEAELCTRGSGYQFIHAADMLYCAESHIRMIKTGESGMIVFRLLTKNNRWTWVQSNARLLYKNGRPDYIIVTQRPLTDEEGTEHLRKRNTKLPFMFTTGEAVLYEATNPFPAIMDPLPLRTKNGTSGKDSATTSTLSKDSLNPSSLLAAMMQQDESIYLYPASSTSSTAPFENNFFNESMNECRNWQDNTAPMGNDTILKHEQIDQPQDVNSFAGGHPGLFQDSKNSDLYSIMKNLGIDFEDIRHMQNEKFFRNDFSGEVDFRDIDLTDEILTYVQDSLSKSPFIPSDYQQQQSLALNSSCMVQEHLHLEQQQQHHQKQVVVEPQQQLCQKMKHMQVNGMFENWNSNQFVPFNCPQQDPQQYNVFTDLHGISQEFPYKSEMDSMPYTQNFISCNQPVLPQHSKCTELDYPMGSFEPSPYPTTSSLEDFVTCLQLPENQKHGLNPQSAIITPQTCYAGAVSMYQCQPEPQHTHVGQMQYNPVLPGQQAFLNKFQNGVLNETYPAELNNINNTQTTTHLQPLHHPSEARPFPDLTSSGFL
PERK inhibitor = blocks human PERK kinase | inhibition, % at 5.6 µM | Q9NZJ5 | AID 1416 | hit rate 0.17% among 220,000 | CHO PERK-DD fusion, SEAP luminescence translation reporter;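 active means inhibition above the mean inhibition of all tested compounds plus 3 SD, set separately per screening campaign, cut at about 2.9% in these data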;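 further: PERK kinase domain activated by AP20187 dimerizer at 100 nM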
HSF1 inh = HSF1 inhibition; NIH3T3-HGL HSE-luciferase, MG132-induced, luminescence 8 h; hits give low values; activity change, negative = inhibition, % at 7.5 µM (by protocol); hit rate 0.77% among 300,000; AID 2098;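 active means more than half of replicate wells show activity change below -50%, luminescence cut by over half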;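 further: luciferase reports HSF-1 transcriptional activity via heat shock element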
Each line names hits and unclear results; the compound was inactive in the other large screens.

CN1/C(=C\C(=O)c2cccnc2)Sc2ccccc21	none
COc1ccccc1C(=O)Nc1ccc(C)cc1C(=O)c1ccccc1	AHR act 52
COc1cc(/C=N/NS(=O)(=O)c2ccc(C)cc2)ccc1OCc1cccc(C(=O)O)c1	HSF1 inh -64
Cc1ccc(N(CC2CO2)S(=O)(=O)c2ccc([N+](=O)[O-])cc2)cc1 (configuration not stated)	none (no result: STAT3 act, Hsp70 activator, PERK inhibitor)
Oc1ccc2ccccc2c1C=NNc1ccccn1	HSF1 inh 70 (no result: PolyA inh, STAT3 act, Hsp70 activator, AHR act, PERK inhibitor)
OCCOCCn1c(C(CO)Nc2nc(-c3ccc(Cl)cc3)cs2)nc2ccccc21 (configuration not stated)	none (no result: STAT3 act, Hsp70 activator, PERK inhibitor)
CCc1noc(C)c1C(=O)NC1CCCc2c1cnn2-c1ccc(C(C)(C)C)cc1 (configuration not stated)	none (no result: STAT3 act, Hsp70 activator, PERK inhibitor)
Cc1cccc2[nH]c3c(N4CCC5(CC4)OCCO5)ncnc3c12	none
CCOc1ccc(N(CC(=O)NCCc2ccccc2)C(=O)CCC(=O)Nc2cc(C)ccn2)cc1	none (no result: STAT3 act, Hsp70 activator, PERK inhibitor)
CC(=O)c1ccc(NC(=O)c2cc3ccccc3o2)cc1	none (no result: STAT3 act, Hsp70 activator, PERK inhibitor)
Cc1cccc2c(=O)c(C(=O)NCCc3ccccc3)c[nH]c12	none (no result: STAT3 act, Hsp70 activator, PERK inhibitor)
O=C(Nc1cccc(C(=O)O)c1)Nc1ccc2c(c1)OCO2	HSF1 inh inconclusive (no result: STAT3 act, Hsp70 activator, PERK inhibitor)
CCOc1ccc(NC(=O)C(C)NS(=O)(=O)c2ccc(NC(C)=O)cc2)cc1 (configuration not stated)	HSF1 inh -67
Cc1nn(C)cc1C(=O)Nc1ccc2c(c1)OCCO2	AHR act 47 (no result: STAT3 act, Hsp70 activator, PERK inhibitor)
Cc1nc2ccccc2c(C)c1CC(=O)N(C)CC(=O)Nc1cccc(F)c1	none (no result: STAT3 act, Hsp70 activator, PERK inhibitor)
Fc1ccc(-c2nc3c(Cl)cc(C(F)(F)F)cn3c2Cl)cc1	STAT3 act 134
c1ccc(-c2noc(-c3ccc4ccccc4c3)n2)cc1	none
Cc1ccc(N=c2sc(C)c(C)n2C)cc1	AHR act 77
COc1cc(OC)cc(C(=O)Nc2cc(NC(=O)c3ccco3)ccc2OC)c1	AHR act 54.9
Cc1noc(/C=C/c2cccs2)c1S(=O)(=O)N1CCC(C(=O)NCCCN2CCCC(C)C2)CC1 (configuration not stated)	none
Nc1n[nH]c(N)c1N=Nc1ccc2c(c1)OCO2	AHR act 48
COCCNc1nc(N2CCCCC2)c2cnn(C)c2n1	none (no result: STAT3 act, Hsp70 activator, PERK inhibitor)
COc1ccccc1N1CCN(C2CCCN(C(=O)c3ccsc3)C2)CC1 (configuration not stated)	none (no result: STAT3 act, Hsp70 activator, PERK inhibitor)
CC(C)[C@H](N)C(=O)NC[C@H]1CC[C@H](C(=O)N[C@@H](Cc2ccccc2)C(=O)O)CC1	HSF1 inh -63 (no result: STAT3 act, Hsp70 activator, PERK inhibitor)
Cc1ccc(/C=C/C(=O)c2c(C)nc3ccccn23)cc1	none
CC12CCC(=O)N1C(C(=O)Nc1nc3ccccc3s1)CS2 (configuration not stated)	none (no result: PolyA inh, STAT3 act, Hsp70 activator, PERK inhibitor, HSF1 inh)
Cc1ccc(N2C(=O)N(CC(=O)NCc3ccccc3Cl)C(=O)C2C)cc1 (configuration not stated)	none
Cc1cc(NC(=O)COC(=O)CNC(=O)c2cccs2)c([N+](=O)[O-])cc1C	none (no result: STAT3 act, Hsp70 activator, PERK inhibitor)
Clc1ccccc1-c1nnc2sc(-c3ccc4c(c3)OCO4)nn12	AHR act 56
COc1ccccc1CNc1ncc(-c2ccc(F)cc2)n1C	AHR act 73 (no result: STAT3 act, Hsp70 activator, PERK inhibitor)
O=C(NNC(=O)c1nc2ccccc2[nH]1)OCc1ccccc1	none (no result: PolyA inh, STAT3 act, Hsp70 activator, PERK inhibitor, HSF1 inh)
COc1ccc(C(=O)/C=C2\NCC3c4ccccc4CCN3C2=O)cc1 (configuration not stated)	STAT3 act 135, AHR act 89
O=C(Nc1ncc2c(n1)-c1ccccc1CC2)c1ccc(Cl)cc1	AHR act 75
CCN(C(=O)Cn1c(=O)oc2ccccc21)c1ccc(C)c(C)c1	none (no result: STAT3 act, Hsp70 activator, PERK inhibitor)
COc1ccc([C@H]2CC(=O)C=C(c3cccc(CO)c3)C2)cc1	none (no result: PolyA inh, STAT3 act, Hsp70 activator, PERK inhibitor, HSF1 inh)
Oc1[nH]c2ccc(Br)cc2c1N=Nc1ccc(C(F)(F)F)cn1	AHR act 64
c1ccc(Cn2nnc3c(Nc4ccc5c(c4)OCO5)nc(C4CC4)nc32)cc1	AHR act 70
Cc1nnc(NC(=O)CSc2nc3ccccc3o2)s1	none
O=C(N/N=C/c1ccc2c(c1)OCO2)c1cccc2ccccc12	none (no result: STAT3 act, Hsp70 activator, PERK inhibitor)
Nc1ncnc2oc(-c3ccco3)c(-c3ccco3)c12	HSF1 inh -53

High-throughput results deposited in PubChem by several laboratories.
